IDH1 mut inh: inhibitors of human IDH1 R132H. O75874. IDH1 R132H reductase, diaphorase/resazurin fluorescence, 60 min. inhibition, % at 10 µM. 0.18% of 70,000 active; in the data active = inhibition above about 34%; inconclusive = no clear call, values can overlap the other calls; inactive = below about 11%
Target sequence (O75874 whole entry R132H): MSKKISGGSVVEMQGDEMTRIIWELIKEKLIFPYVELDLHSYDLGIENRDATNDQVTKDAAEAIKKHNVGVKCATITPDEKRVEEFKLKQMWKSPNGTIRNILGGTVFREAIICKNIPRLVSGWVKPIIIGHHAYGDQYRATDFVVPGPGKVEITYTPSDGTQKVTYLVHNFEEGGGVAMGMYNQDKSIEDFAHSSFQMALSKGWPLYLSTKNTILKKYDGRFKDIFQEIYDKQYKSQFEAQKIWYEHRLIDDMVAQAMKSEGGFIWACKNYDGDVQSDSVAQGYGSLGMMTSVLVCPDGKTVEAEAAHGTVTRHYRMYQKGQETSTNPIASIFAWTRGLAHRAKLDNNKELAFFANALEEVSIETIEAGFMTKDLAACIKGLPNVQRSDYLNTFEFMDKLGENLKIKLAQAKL
GASC1 inh: KDM4C (human) demethylase inhibition. inhibition, % at 12.5 µM. GST-KDM4C 2-372, H3K9me3 peptide, LANCE TR-FRET. 0.15% of 96,000 active;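 active = mean replicate inhibition above about 25%, with at least 55% of replicates also reaching it, limit read from the data, passing the limit was not always enough; inconclusive = only one of those two conditions met; inactive = neither condition met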
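Material: GST-tagged GASC-1 (JMJD2C) catalytic fragment, aa 2-372. Input: enzyme final amount 10 nM. Medium: HEPES buffer, pH 7.5, plus ascorbate. Reagent: H3K9me3 peptide substrate, Fe(II), 2-oxoglutarate. Doses: single dose. Times: reaction 30 min RT, detection step 1 h RT. Measured by: LANCE TR-FRET. Evaluation: Fall in 671/618 emission ratio as inhibition.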
T cruzi growth-1: inhibitors of T. cruzi proliferation; T. cruzi beta-gal in NIH3T3, GalScreen luminescence, 90 h; inhibition, % at 8.34 µM; 5.9% of 77,000 active; AID 624255;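 active = mean inhibition above about 93%, with at least 55% of replicates each passing it, limit read from the data, passing the limit was not always enough; inconclusive = only one of those two conditions holds; inactive = neither condition holds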
T cruzi growth-2: inhibitors of T. cruzi proliferation; shares compounds with T cruzi growth-1; T. cruzi beta-gal in NIH3T3, GalScreen luminescence, 90 h; inhibition, % at 8.35 µM; 72% of 5,600 active; AID 651739;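 active = mean replicate inhibition above about 95% and at least 55% of replicates individually reaching it, limit read from the data; inconclusive = only one of the two criteria is met; inactive = neither criterion is met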
T cruzi growth-3: blocks T. cruzi growth in NIH3T3 host cells | 21% of 5,600 active | shares compounds with T cruzi growth-1 | T. cruzi beta-gal in NIH3T3, GalScreen luminescence, 90 h | inhibition, % at 2.09 µM;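 active = mean inhibition above about 95%, with at least 55% of replicates also reaching it, limit read from the data; inconclusive = meets just one of the two conditions; inactive = meets neither condition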
3T3 cytotox: cytotoxicity in mouse NIH/3T3 fibroblasts | shares compounds with T cruzi growth-1 | NIH/3T3 viability, CellTiter-Glo ATP luminescence, 90 h | cytotoxicity (signal decrease), % at 8.35 µM | 14% of 5,600 active | AID 651742;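 active = mean signal decrease across replicates above about 35% based on untreated-well scatter, with enough replicates individually passing, limit read from the data; inconclusive = no rule stated though some were filed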
NIH3T3 tox 2: NIH/3T3 (mouse) viability loss; shares compounds with T cruzi growth-1; AID 651744; inhibition, % at 24.9 µM; NIH/3T3 viability, CellTiter-Glo ATP luminescence, 90 h; 56% of 5,600 active;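 active = mean loss of cell viability signal at or above a set limit, and enough replicates individually reaching it; inconclusive = meets only the mean limit or only the replicate share; inactive = meets neither condition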
Of the large screens only hits and unclear results are named; the others gave an inactive call (follow-up assays come after a bar, where shown). The entries come from a sample that favours hits as a whole.

O=C([C@@H]1[C@@H](CO)[C@@H]2Cn3c(ccc(C4=CCCCC4)c3=O)[C@H]1N2)N1CCC(Cc2ccccc2)CC1	T cruzi growth-1 100 (no result: IDH1 mut inh) | T cruzi growth-2 inactive | T cruzi growth-3 inactive | 3T3 cytotox inactive | NIH3T3 tox 2 inactive
O=C(CSc1nnc(-c2ccc(Cl)cc2)n1-c1ccccc1)Nc1ccccc1C(F)(F)F	none (no result: GASC1 inh, T cruzi growth-1)
C[C@@H]1CN([C@@H](C)CO)C(=O)c2cc(/C=C/c3ccccc3)cnc2O[C@H]1CN(C)Cc1ccncc1	T cruzi growth-1 120 | T cruzi growth-2 114 | T cruzi growth-3 inactive | 3T3 cytotox inactive | NIH3T3 tox 2 inactive
Cc1cc(C)nc(SCc2nnnn2-c2ccccc2)n1	none (no result: GASC1 inh, T cruzi growth-1)
Cc1ccccc1-c1ccc2c(c1)O[C@H](CN(C)Cc1ccncc1)[C@@H](C)CN([C@@H](C)CO)S2(=O)=O	IDH1 mut inh 45, T cruzi growth-1 97 | T cruzi growth-2 99 | T cruzi growth-3 99 | 3T3 cytotox 41 | NIH3T3 tox 2 105
Cc1ccc(-c2ccc([C@@H]3[C@H]4CN(C(=O)c5ccc(F)cc5)CCCCN4[C@H]3CO)cc2)cc1	T cruzi growth-1 111 (no result: IDH1 mut inh) | T cruzi growth-2 103 | T cruzi growth-3 inactive | 3T3 cytotox inactive | NIH3T3 tox 2 85
Cc1ccc(C(C)C)c(OCC(=O)Nc2cc(-c3nc4ccccc4o3)ccc2C)c1	none (no result: GASC1 inh, T cruzi growth-1)
CN1c2ccc(-c3cccc(C#N)c3)cc2[C@H]2[C@H](CCN2C(=O)Cc2ccccn2)[C@H]1CO	T cruzi growth-1 102 (no result: IDH1 mut inh) | T cruzi growth-2 107 | T cruzi growth-3 inactive | 3T3 cytotox inactive | NIH3T3 tox 2 inactive
C[C@@H]1CN([C@@H](C)CO)C(=O)Cc2cc(NS(=O)(=O)c3ccc(Cl)cc3)ccc2O[C@H]1CN(C)Cc1ccc2c(c1)OCO2	none
COc1ccc(S(=O)(=O)Nc2ccc3c(c2)C(=O)N([C@@H](C)CO)C[C@H](C)[C@@H](CN(C)S(=O)(=O)c2cccs2)OCCCC[C@@H](C)O3)cc1	T cruzi growth-1 109 | T cruzi growth-2 103 | T cruzi growth-3 inactive | 3T3 cytotox inactive | NIH3T3 tox 2 inactive
CS(=O)(=O)N(CC(=O)Nc1ccc(F)cc1)c1ccccc1	none (no result: GASC1 inh, T cruzi growth-1)
CCCC(O)/C(=C/C1=C(C(=O)CC(CC(=O)O)OC(N)=O)C(=O)c2cccc(O)c2C1=O)CC(C(=O)O)[N+](C)(C)C (configuration not stated)	none (no result: GASC1 inh, T cruzi growth-1)
COc1ccc(NC(=O)Nc2ccc3c(c2)C(=O)N([C@H](C)CO)C[C@@H](C)[C@H](CN(C)S(=O)(=O)c2ccc(OC)cc2)OCCCC[C@@H](C)O3)cc1	T cruzi growth-1 105 | T cruzi growth-2 109 | T cruzi growth-3 inactive | 3T3 cytotox inactive | NIH3T3 tox 2 inactive
Cc1ccccc1S(=O)(=O)N1CC[C@@H]2[C@H]1c1cc(-c3ccc(F)cc3)ccc1N(C)[C@H]2CO	none (no result: IDH1 mut inh)
CCS(=O)(=O)N1CCCCN2[C@H](C1)[C@H](c1ccc(C#Cc3ccccn3)cc1)[C@@H]2CO	T cruzi growth-1 95.8 (no result: IDH1 mut inh) | T cruzi growth-2 inactive | T cruzi growth-3 inactive | 3T3 cytotox inactive | NIH3T3 tox 2 inactive
CC(=O)N(C)C[C@H]1Oc2cc(C#CCN(C)C)ccc2S(=O)(=O)N([C@H](C)CO)C[C@@H]1C	T cruzi growth-1 inconclusive | T cruzi growth-2 inconclusive | T cruzi growth-3 inactive | 3T3 cytotox inactive | NIH3T3 tox 2 inactive
O=C(CSc1nnnn1-c1ccc(Cl)cc1)Nc1cccc2ccccc12	none (no result: GASC1 inh, T cruzi growth-1)
N#C[C@@H]1[C@H](c2ccc(C#CCC3CCCC3)cc2)[C@@H](CO)N1C(=O)c1ccccn1	T cruzi growth-1 100 (no result: IDH1 mut inh) | T cruzi growth-2 99 | T cruzi growth-3 109 | 3T3 cytotox inactive | NIH3T3 tox 2 107
C[C@@H]1CN([C@@H](C)CO)C(=O)c2cc(NC(=O)Nc3ccccc3)ccc2O[C@@H](C)CCCCO[C@@H]1CN(C)Cc1ccc(C(F)(F)F)cc1	none
CC(C)NC(=O)N(C)C[C@@H]1Oc2c(NC(=O)Nc3ccc(C(F)(F)F)cc3)cccc2C(=O)N([C@@H](C)CO)C[C@H]1C	none (no result: IDH1 mut inh)
COc1ccc(NC(=O)Nc2ccc3c(c2)C(=O)N([C@H](C)CO)C[C@H](C)[C@H](CN(C)Cc2ccc(-c4ccccc4)cc2)O3)cc1	T cruzi growth-1 inconclusive | T cruzi growth-2 100 | T cruzi growth-3 inactive | 3T3 cytotox inactive | NIH3T3 tox 2 inactive
Cc1ccc2[nH]c(C)c(CCC(=O)O)c(=O)c2c1	none (no result: GASC1 inh, T cruzi growth-1)
O=C1C(=O)N(Cc2ccco2)C(c2ccc(Cl)cc2)C1C(=O)c1cc2ccccc2o1 (configuration not stated)	none (no result: GASC1 inh, T cruzi growth-1)
Cc1ccc(-c2ccc3c(c2)O[C@H](CN(C)Cc2ccccc2)[C@H](C)CN([C@H](C)CO)S3(=O)=O)cc1	T cruzi growth-1 121 | T cruzi growth-2 inactive | T cruzi growth-3 110 | 3T3 cytotox inactive | NIH3T3 tox 2 106
C[C@H](CO)N1C[C@H](C)[C@@H](CN(C)C(=O)CN(C)C)Oc2cc(C#CCN(C)C)ccc2S1(=O)=O	none
CN1c2ccc(Br)cc2[C@H]2[C@H](CCN2S(=O)(=O)c2cccc(F)c2)[C@H]1CO	T cruzi growth-1 inconclusive (no result: IDH1 mut inh) | T cruzi growth-2 97 | T cruzi growth-3 inactive | 3T3 cytotox inactive | NIH3T3 tox 2 inactive
COc1ccc(-c2noc(CN(C(C)C)S(=O)(=O)c3ccccc3)n2)cc1	none (no result: GASC1 inh, T cruzi growth-1)
O=C(Nc1cccc(F)c1)N[C@@H]1CC[C@@H](CCNS(=O)(=O)c2cccc(Cl)c2)O[C@H]1CO	none
COc1ccccc1S(=O)(=O)N1CC[C@@H]2[C@@H](CO)N(C)c3ccc(-c4cccc(C#N)c4)cc3[C@@H]21	T cruzi growth-1 97 (no result: IDH1 mut inh) | T cruzi growth-2 106 | T cruzi growth-3 inactive | 3T3 cytotox inactive | NIH3T3 tox 2 inactive
C[C@H](CO)N1C[C@H](C)[C@H](CN(C)CC2CC2)Oc2cc(-c3ccccc3)ccc2S1(=O)=O	none
O=S(=O)(c1cccs1)N1CCCCN2[C@H](C1)[C@@H](c1ccc(Br)cc1)[C@@H]2CO	T cruzi growth-1 103 (no result: IDH1 mut inh) | T cruzi growth-2 104 | T cruzi growth-3 inactive | 3T3 cytotox inconclusive | NIH3T3 tox 2 inactive
C[C@H]1CN([C@@H](C)CO)C(=O)c2cccc(NC(=O)c3ccncc3)c2O[C@@H]1CN(C)Cc1ccncc1	none (no result: IDH1 mut inh)
Cc1cc(C)c(NC(=O)CN(c2cccc(Cl)c2C)S(C)(=O)=O)c(C)c1	none (no result: GASC1 inh, T cruzi growth-1)
O=C(CSc1nnc(Nc2ccccc2)n1-c1ccccc1)Nc1ccc2c(c1)COC2=O	none (no result: GASC1 inh, T cruzi growth-1)
O=S(=O)(N[C@@H]1CC[C@H](CCn2cc(C3(O)CCCC3)nn2)O[C@@H]1CO)c1ccc(F)cc1	none
CCN1CCN(Cc2c(C)[nH]c3ccc(Cl)cc3c2=O)CC1	none (no result: GASC1 inh, T cruzi growth-1)
COc1ccc2nc(Cl)nc(NC3CCCCC3)c2c1	none (no result: GASC1 inh, T cruzi growth-1)
COc1ccc(NC(=O)N(C)C[C@@H]2OCCCC[C@@H](C)Oc3ccc(NC(=O)Nc4ccc(C(F)(F)F)cc4)cc3C(=O)N([C@H](C)CO)C[C@@H]2C)cc1	none
